This is an account of results in ChEMBL document CHEMBL3739299, “8-Hydroxyquinoline-based inhibitors of the Rce1 protease disrupt Ras membrane localization in human cells” (Bioorg Med Chem, 2016).

Series [1] deals with T1, CAAX prenyl protease 2 (Homo sapiens) (UniProt Q9Y256).
T1 sequence (whole entry): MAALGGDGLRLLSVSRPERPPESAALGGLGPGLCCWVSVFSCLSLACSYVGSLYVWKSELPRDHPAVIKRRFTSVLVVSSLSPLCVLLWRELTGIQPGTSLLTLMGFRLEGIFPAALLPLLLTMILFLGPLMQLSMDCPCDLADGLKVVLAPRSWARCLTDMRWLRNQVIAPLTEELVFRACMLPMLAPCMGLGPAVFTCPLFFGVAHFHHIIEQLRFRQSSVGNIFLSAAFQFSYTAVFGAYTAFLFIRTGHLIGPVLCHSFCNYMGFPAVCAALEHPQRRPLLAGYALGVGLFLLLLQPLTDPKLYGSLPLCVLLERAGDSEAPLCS
Description: Inhibition of human Rce1-mediated CaaX protease activity using […] and […] as substrate assessed as residual activity at 10 uM measured every 30 to 60 seconds for 60 mins. In a few lines: (§1)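 Membranes from yeast SM3614 (ste24 rce1 null) overexpressing human Rce1, 0.25 mg/mL final in 200 mM Tris pH 7.5, 200 mM NaCl, 1 mg/mL BSA. […] Reaction started with 20 μM ABZ-KSKTKC(farnesyl)QLIM. Fluorescence (ex 320/em 420) read every 30–60 s for 60 min at 30 °C. Initial velocities trypsin-normalised; activity given as % of DMSO control.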

The target in series [2] is T2, CAAX prenyl protease 1 homolog (Homo sapiens) (UniProt O75844).
T2 sequence (whole entry): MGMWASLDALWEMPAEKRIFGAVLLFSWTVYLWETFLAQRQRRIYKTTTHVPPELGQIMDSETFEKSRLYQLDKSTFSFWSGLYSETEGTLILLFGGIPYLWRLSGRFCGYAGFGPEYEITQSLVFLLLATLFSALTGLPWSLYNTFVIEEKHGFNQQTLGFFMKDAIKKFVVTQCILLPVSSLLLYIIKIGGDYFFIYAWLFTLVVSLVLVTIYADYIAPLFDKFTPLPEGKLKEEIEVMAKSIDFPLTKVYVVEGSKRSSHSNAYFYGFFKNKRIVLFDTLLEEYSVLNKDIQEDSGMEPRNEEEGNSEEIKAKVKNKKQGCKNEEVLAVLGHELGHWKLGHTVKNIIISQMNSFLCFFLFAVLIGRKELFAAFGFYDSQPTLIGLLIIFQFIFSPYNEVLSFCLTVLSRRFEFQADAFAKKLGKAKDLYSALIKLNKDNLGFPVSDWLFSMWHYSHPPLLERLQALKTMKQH
The series can be described thus: Inhibition of human FACE1-mediated CaaX protease activity at 10 uM measured every 30 to 60 seconds for 60 mins. The procedure, abridged: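 Human Ste24 overexpressed in yeast strain SM3614 (ste24 rce1 null); membranes 0.25 mg/mL final in 200 mM Tris pH 7.5, 200 mM NaCl, 1 mg/mL BSA. Pretreated 15 min at 30 °C with 10 μM compound in duplicate, then 20 μM ABZ-KSKTKC(farnesyl)VIQL substrate added. Fluorescence (ex 320/em 420) read every 30–60 s for 60 min at 30 °C. Initial velocities normalised via trypsin-digest maximum fluorescence and expressed as % of DMSO control. SD shown.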

Series [3] can be described thus: Cytotoxicity against human HCT116 cells assessed as cell death at 25 uM after 20 hrs by celltiter blue assay (reference value: 0.4%). In kind it is cell-based. The conditions noted are these: hct-116, 20 h. In a few lines: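 HCT-116 cells grown in DMEM with 10% FBS and 1% NEAA at 37 °C, 5% CO2, seeded 7 × 10^3 per well, exposed 20 h to 25 μM compound (0.4% DMSO vehicle; untreated control). CellTiter-Blue added for 4 h, fluorescence read at 560/590 nm. Values relative to untreated cells, mean of three independent experiments with SEM.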
On the technique in general: The colour change of resazurin is a common sign of viable cells or microbes.

Series [4] addresses T3, CAAX prenyl protease 2 (Homo sapiens, UniProt Q9Y256).
T3 sequence (Q9Y256 whole entry): T1 sequence (whole entry)
The series can be described thus: Inhibition of human Rce1-mediated CaaX protease activity using ABZ-KSKTKC(farnesyl)QIIM and ABZ-KSKTKC(farnesyl)VIQI as substrate assessed as residual activity measured every 30 to 60 seconds for 60 mins. In a few lines:
as §1

pIC50: −log10 of the molar value. Active and inactive are the calls of the source. The calls are words filed in the database; no cut-off is given here.

With `Oc1c(C(Nc2ccccc2)c2ccccc2)cc(Cl)c2cccnc12` (centres undefined), the Activity in series [1] came out at 68%. As a reminder, the pIC50 is the IC50 on a negative log10 scale, so that one unit is a factor of ten. As to `O=C(O)c1ccc(NC(c2ccc(F)cc2)c2ccc3cccnc3c2O)cc1` (centres undefined), in series [2], the inhibition result was “inactive”. In series [1], the Activity is 32%. Further, the Cell death in series [3] is recorded as less than 10%. The pIC50 in series [4] is 5.09. Take `COC(=O)c1ccc(NC(c2ccccc2)c2ccc3cccnc3c2OC)cc1` (centres undefined): the Activity in series [1] turned out to be 65%. For the same molecule, the Cell death in series [3] is recorded as less than 10%. The corresponding values for `Oc1c(CNc2ccccc2)ccc2cccnc12` are 82% and less than 10%. The like results for `O=C(NC(c1ccccc1)c1ccc2cccnc2c1O)c1ccccc1` (centres undefined) were, in that order, 81% and less than 10%. Consider `Cc1ccc(NC(c2ccccc2)c2ccc3cccnc3c2O)cc1` (centres undefined), for which the inhibition result in series [2] was “inactive”. Further, in series [1], the Activity is 54%. The pIC50 in series [4] was 5.06.

With `Cc1ccc(C(Nc2ccc(C(=O)O)cc2)c2ccc3cccnc3c2O)cc1` (centres undefined), the inhibition result in series [2] is “inactive”. The Activity in series [1] turned out to be 32%. Also, the pIC50 in series [4] was 5.15. On to `CCOC(=O)c1ccc(NC(c2ccccc2)c2ccccc2)cc1`, for which the Activity in series [1] came out at 82%. For the same molecule, in series [3], the Cell death was less than 10%. For `O=C(Nc1ccccc1)c1ccc(NC(c2ccccc2)c2ccccc2)cc1`, the Activity in series [1] was determined as 78%. With `Oc1c(C(Nc2ccccc2)c2ccccc2)cc(Br)c2cccnc12` (centres undefined), the Activity in series [1] is 73%. Regarding `CCOC(=O)c1ccc(NC(c2ccc3cccnc3c2O)C2CCCC2)cc1` (centres undefined), the Activity in series [1] was 82%. The Cell death in series [3] is recorded as less than 10%. In the case of `Oc1ccc2ccccc2c1C(Nc1ccccc1)c1ccccc1` (centres undefined), the Activity in series [1] came to 59%. The Cell death in series [3] is less than 10%. `CCOC(=O)c1ccc(NC(c2ccc(C(F)(F)F)cc2)c2ccc3cccnc3c2O)cc1` (centres undefined): the Activity in series [1] was 89%. Besides, the Cell death in series [3] is on record as less than 10%.

On to `Oc1c(C(Nc2ccccc2)c2ccccc2)ccc2cc3ccccc3nc12` (centres undefined), for which the Activity in series [1] was determined as 51%.

For `CCOC(=O)c1ccc(NC(c2ccccc2)c2ccc(Br)cc2)cc1` (centres undefined), the Activity in series [1] was determined as 79%. Take `Oc1c(C(Nc2ccccc2)c2c(F)cc(Br)cc2F)ccc2ccccc12` (centres undefined): the inhibition result in series [2] was “inactive”. For the same molecule, the Activity in series [1] came out at 45%. Besides, the Cell death in series [3] came out at 40%. Further, the pIC50 in series [4] was 5.03.

Consider `O=C(Nc1ccc2ccccc2c1)c1ccc(NC(c2ccccc2)c2ccccc2)cc1`, for which, in series [1], the Activity is 89%. For the molecule `CCOC(=O)c1ccc(NC(c2ccc(Cl)cc2)c2ccc3cccnc3c2O)cc1` (centres undefined), the Activity in series [1] came out at 71%. Also, the Cell death in series [3] is on record as less than 10%. Take `O=C(O)c1ccc(NC(c2ccc(Br)cc2)c2ccc3ccccc3c2O)cc1` (centres undefined): the inhibition entry in series [2] is “inactive”. Besides, the Activity in series [1] was 23%. Also, in series [3], the Cell death is less than 10%. Further, the pIC50 in series [4] was 5.41. The corresponding values for `Oc1c(C(Nc2ccccc2)c2ccccc2)ccc2ccccc12` (centres undefined) are “inactive”, 17%, less than 10% and 5.31.

Regarding `O=[N+]([O-])c1ccc(C(Nc2ccccc2)c2ccc3cccnc3c2O)cc1` (centres undefined), in series [2], the inhibition result was “inactive”. Besides, in series [1], the Activity came out at 85%. Moreover, in series [4], the pIC50 was 4.96. `CCOC(=O)c1ccc(NC(c2ccccc2)c2ccc3cccnc3c2O)cc1` (centres undefined): in series [1], the Activity was determined as 52%. Also, the Cell death in series [3] is reported as less than 10%. For the molecule `c1ccc(NC(c2ccccc2)c2ccc3cccnc3c2)cc1` (centres undefined), the Activity in series [1] amounted to 82%.

Consider `O=C(Nc1ccccc1)c1ccc(NC(c2ccccc2)c2ccc(Br)cc2)cc1` (centres undefined), for which the Activity in series [1] was determined as 78%. As for `O=C(O)c1ccc(NC(c2ccccc2)c2ccc(Br)cc2)cc1` (centres undefined), the Activity in series [1] amounted to 86%. Still for that read-out and setting: next, `C[C@@H](N[C@H](c1ccccc1)c1c(O)ccc2ccccc12)c1ccccc1`: 63%.

`O=C(O)c1ccc(NC(c2ccc3cccnc3c2O)c2c(F)cc(Br)cc2F)cc1` (centres undefined): the Activity in series [1] stood at 64%. Also, in series [3], the Cell death is given as less than 10%.

As to `O=C(O)c1ccc(NC(c2ccc(Br)cc2)c2ccc(Br)cc2)cc1`, in series [1], the Activity was 83%.

For `Cc1ccc2ccc(C(Nc3ccccc3)c3ccccc3)c(O)c2n1` (centres undefined), in series [1], the Activity is 83%. On to `N#Cc1ccc(NC(c2ccccc2)c2ccc3cccnc3c2O)cc1` (centres undefined), for which the Activity in series [1] was 56%. In series [3], the Cell death was less than 10%. `O=C(O)c1ccc(NC(c2ccccc2)c2ccc3ccccc3c2O)cc1` (centres undefined): in series [2], the inhibition result was “inactive”. Moreover, the Activity in series [1] was 19%. The Cell death in series [3] is listed as less than 10%. Besides, the pIC50 in series [4] was 5.38. Regarding `CCOC(=O)c1ccc(NC(c2ccc(Br)cc2)c2ccc(Br)cc2)cc1`, the Activity in series [1] worked out at 83%.

`O=C(O)c1ccc(NC(c2ccc3ccccc3c2O)c2c(F)cc(Br)cc2F)cc1` (centres undefined): the inhibition entry in series [2] is “inactive”. In addition, in series [1], the Activity came out at 21%. Further, the Cell death in series [3] was less than 10%. In addition, the pIC50 in series [4] is 5.42. As to `O=C(Nc1ccccc1)c1ccc(NC(c2ccc(Br)cc2)c2ccc(Br)cc2)cc1`, the Activity in series [1] worked out at 80%.

Consider `CCOC(=O)c1ccc(NC(c2ccc(F)cc2)c2ccc3cccnc3c2O)cc1` (centres undefined), for which, in series [1], the Activity turned out to be 63%. For the same molecule, the Cell death in series [3] is on record as less than 10%. With `O=C(O)c1cccc(NC(=O)c2ccc(NC(c3ccccc3)c3ccccc3)cc2)c1`, the Activity in series [1] came out at 72%. Take `Oc1c(C(/N=C/c2ccccc2)c2ccccc2)ccc2cccnc12` (centres undefined): in series [1], the Activity worked out at 73%. Moreover, the Cell death in series [3] is less than 10%. In the case of `Oc1c(C(Nc2ccccc2)c2c(F)cc(Br)cc2F)ccc2cccnc12` (centres undefined), the Activity in series [1] was 76%. Besides, the Cell death in series [3] was less than 10%. Consider `O=C(OCc1ccccc1)c1ccc2ccc(C(Nc3ccccc3)c3ccccc3)c(O)c2n1` (centres undefined), for which, in series [1], the Activity is 75%. Turning to `Oc1ccc2ccc(O)c(C(Nc3ccccc3)c3ccccc3)c2c1` (centres undefined), the Activity in series [1] was determined as 51%. Also, the Cell death in series [3] is reported as less than 10%. On to `O=[N+]([O-])c1ccc(NC(c2ccc(Br)cc2)c2ccc3cccnc3c2O)cc1` (centres undefined), for which the Activity in series [1] came to 64%. For the same molecule, the Cell death in series [3] is on record as less than 10%. Regarding `O=C(O)c1ccc(NC(c2ccccn2)c2ccc3cccnc3c2O)cc1` (centres undefined), in series [2], the inhibition entry is “inactive”. For the same molecule, the Activity in series [1] came to 90%. Moreover, in series [4], the pIC50 is 4.42. `CCCCCCCCOc1ccc(C(Nc2ccccc2)c2ccc3cccnc3c2O)cc1` (centres undefined): the Activity in series [1] amounted to 89%.

Regarding `Oc1c(C(Nc2ccccc2)C2CCCCC2)ccc2cccnc12` (centres undefined), the Activity in series [1] turned out to be 59%. The Cell death in series [3] is less than 10%. As for `c1ccc(NC(c2ccccc2)c2ccc3ccccc3c2)cc1` (centres undefined), the Activity in series [1] turned out to be 77%.

Take `N#Cc1ccc(C(Nc2ccc(C(=O)O)cc2)c2ccc3cccnc3c2O)cc1` (centres undefined): the inhibition result in series [2] is “inactive”. Moreover, in series [1], the Activity came to 76%. Also, the pIC50 in series [4] was 4.80.

Consider `O=C(O)c1ccc2ccc(C(Nc3ccccc3)c3ccccc3)c(O)c2n1` (centres undefined), for which the Activity in series [1] was determined as 77%. Consider `N#Cc1ccc2ccc(C(Nc3ccccc3)c3ccccc3)c(O)c2n1` (centres undefined), for which the Activity in series [1] stood at 83%. On the same count and under the same terms, next, `O=C(O)c1ccc(NC(c2ccccc2)c2ccccc2)cc1`: 90%. Regarding `Oc1c(C(Nc2nc3ccccc3s2)c2ccccc2)ccc2cccnc12` (centres undefined), the Activity in series [1] worked out at 83%. Besides, in series [3], the Cell death is less than 10%. In the case of `O=C(O)c1ccc(NC(c2cccnc2)c2ccc3cccnc3c2O)cc1` (centres undefined), in series [2], the inhibition entry is “inactive”. In addition, in series [1], the Activity came to 70%. Further, in series [4], the negative-log IC50 (pIC50) is 4.85.
